Assay [1] can be described thus: Inhibition of […] BRD4 bromodomain 1 incubated for 60 mins by TR-FRET assay.
Assay [2] concerns MV4-11. Description: Antiproliferative activity against human MV4-11 cells incubated for 72 hrs by CCK-8 assay. The format is functional, cell-based. The following applies: MV4-11, 72 h. A general note: Formazan colour is commonly taken as a measure of viable cells.
In the next assay the test system is HL-60. Description: Antiproliferative activity against human HL60 cells incubated for 72 hrs by CCK-8 assay. It counts as functional, cell-based. The following applies: HL-60, 72 h.
Assay [3] concerns MV4-11. The assay is described as follows: Induction of apoptosis in human MV4-11 cells assessed as necrotic cells level at 5 uM incubated for 24 hrs by Annexin V-FITC and propidium iodide staining based flow cytometry (reference value: 0.0%). The format is functional. Background: In flow cytometry, cells or beads pass a laser one at a time.
The test system of assay [4] is MV4-11. The assay is described as follows: Induction of apoptosis in human MV4-11 cells assessed as viable cells level at 5 uM incubated for 24 hrs by Annexin V-FITC and propidium iodide staining based flow cytometry (reference value: 97.7%). It counts as functional.
Assay [5] concerns MV4-11. The assay is described as follows: Induction of cell cycle arrest in human MV4-11 cells assessed as accumulation at G1 phase incubated for 24 hrs by propidium iodide staining based flow cytometry. It counts as functional. In a few lines: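 MV4;11 cells, used within two months of culture, grown in IMDM with 10% FBS and 1% penicillin-streptomycin at 37℃ under CO2. Cells were treated with compound for 24 h and then processed with a cell cycle detection kit following the kit protocol. Phase distribution was analysed by flow cytometry.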

Assay [6] concerns MV4-11. The assay is described as follows: Induction of apoptosis in human MV4-11 cells assessed as necrotic cells level at 1 uM incubated for 24 hrs by Annexin V-FITC and propidium iodide staining based flow cytometry (reference value: 0.0%). The format is functional.
In assay [7] the test system is MV4-11. The assay is described as follows: Reduction in c-Myc protein expression in human MV4-11 cells at 1 to 10 uM incubated for 4 hrs Western blotting. The format is functional, cell-based. Summed up: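 MV4;11 leukemia cells (used within two months) were grown in IMDM with 10% FBS and 1% penicillin-streptomycin at 37℃ and 5% CO2. Log-phase cells were cultured 24 h, then treated for 4 h. They were lysed at 4℃ and protein was quantified by BCA. Lysates were run on SDS-PAGE (10% separating, 4% stacking gel) and transferred to PVDF. Membranes were blocked 2 h in 5% milk/TBST, probed overnight at 4℃ with anti-c-myc and anti-β-actin, and given secondary antibody for 2 h.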
For orientation: Immunoblotting shows a protein as a band on a membrane.

For assay [8], the system named is MV4-11. The assay is described as follows: Induction of apoptosis in human MV4-11 cells assessed as late apoptotic cells level at 1 uM incubated for 24 hrs by Annexin V-FITC and propidium iodide staining based flow cytometry (reference value: 1.5%). It counts as functional.
The test system of assay [9] is MV4-11. The assay is described as follows: Induction of apoptosis in human MV4-11 cells assessed as viable cells level at 1 uM incubated for 24 hrs by Annexin V-FITC and propidium iodide staining based flow cytometry (reference value: 97.7%). It counts as functional.
For assay [10], the system named is MV4-11. Description: Induction of apoptosis in human MV4-11 cells assessed as early apoptotic cells level at 5 uM incubated for 24 hrs by Annexin V-FITC and propidium iodide staining based flow cytometry (reference value: 0.8%). It counts as functional.
Assay [11] relates to MV4-11. Description: Induction of apoptosis in human MV4-11 cells assessed as late apoptotic cells level at 5 uM incubated for 24 hrs by Annexin V-FITC and propidium iodide staining based flow cytometry (reference value: 1.5%). It counts as functional.
The subject of assay [12] is MV4-11. Description: Induction of apoptosis in human MV4-11 cells assessed as early apoptotic cells level at 1 uM incubated for 24 hrs by Annexin V-FITC and propidium iodide staining based flow cytometry (reference value: 0.8%). The format is functional.

Molecules are shown by their SMILES. The source made the active and inactive calls. The rule behind the calls is not given here. Bounds are passed on as bounds.

Usually IC50 stands for the concentration needed to halve the response being measured. A higher IC50 goes with a need for much substance.

As to `COc1ccc(Nc2ncc3c(n2)N(C2CCCC2)Cc2nnc(C)n2-3)cc1`, the IC50 in [1] amounted to 0.16 µM; in the assay on MV4-11 [2], 4.84 µM; with HL-60, 18.7 µM.
For `Cc1nnc2n1-c1cnc(Nc3ccccc3)nc1N(C1CCCC1)C2` the same measures were 0.22 µM, 5.53 µM and 21.4 µM.
Turning to `Cc1nnc2n1-c1cnc(Nc3ccc(N)cc3)nc1N(C1CCCC1)C2`, the Activity in the assay on MV4-11 [3] was 3.4%; with MV4-11 [4] it was 72.5%; in the assay on MV4-11 [5], “Dose-dependent effect”; in the assay on MV4-11 [6] it was 5.9%; in the assay on MV4-11 [8], 3.9%; in the assay on MV4-11 [9] it was 89.7%. For the same compound, the results for the Activity in the assay on MV4-11 [10], in the assay with MV4-11 [11] and in the assay on MV4-11 [12] were 3.8%, 20.4% and 0.5%, respectively. Also, the IC50 worked out at 0.079 µM in assay [1], 1.53 µM with MV4-11 [2] and 7.16 µM in the assay with HL-60. The outcome with MV4-11 [7] was Active.
`Cc1nnc2n1-c1cnc(Nc3cccc(Cl)c3)nc1N(C1CCCC1)C2`: the IC50 in [1] was 1.43 µM; in the assay with MV4-11 [2], above 30 µM; in the assay with HL-60, above 30 µM.
As for `Cc1sc2c(c1C)C(c1ccc(Cl)cc1)=N[C@@H](CC(=O)OC(C)(C)C)c1nnc(C)n1-2`, the Activity was 4% in the assay on MV4-11 [3]; 61.6% with MV4-11 [4]; “Dose-dependent effect” in the assay on MV4-11 [5]; 6.1% with MV4-11 [6]; 9.1% in the assay with MV4-11 [8]; 84.5% in the assay with MV4-11 [9]. Also, the Activity with MV4-11 [10] is reported as 2.5%; in the assay with MV4-11 [11] it was 31.9%; in the assay with MV4-11 [12] it was 0.2%. The IC50 in assay [1] came to 0.066 µM; in the assay on MV4-11 [2], 0.57 µM; with HL-60, 2.91 µM.
Turning to `Cc1nnc2n1-c1cnc(Nc3ccc([N+](=O)[O-])cc3)nc1N(C1CCCC1)C2`, the IC50 in [1] was 0.54 µM; in the assay on MV4-11 [2], 21.4 µM; with HL-60, above 30 µM.
The matching figures for `Cc1nnc2n1-c1cnc(Nc3ccc(F)cc3)nc1N(C1CCCC1)C2`: 1.28 µM, above 30 µM and above 30 µM.
For `Cc1nnc2n1-c1cnc(Nc3ccc(C(C)(C)C)cc3)nc1N(C1CCCC1)C2` the same measures were above 30 µM, above 30 µM and above 30 µM.
For `COc1cccc(Nc2ncc3c(n2)N(C2CCCC2)Cc2nnc(C)n2-3)c1` the same measures were 0.18 µM, 6.74 µM and 25.5 µM.
As to `Cc1nnc2n1-c1cnc(Nc3ccc(Cl)cc3)nc1N(C1CCCC1)C2`, the IC50 in assay [1] was 1.54 µM; in the assay with MV4-11 [2] it was above 30 µM; in the assay on HL-60, above 30 µM.
For the compound `Cc1nnc2n1-c1cnc(Nc3ccc(C(C)C)cc3)nc1N(C1CCCC1)C2`, the IC50 in [1] is 0.86 µM; in the assay with MV4-11 [2], 16.2 µM; with HL-60, above 30 µM.
For `Cc1cccc(Nc2ncc3c(n2)N(C2CCCC2)Cc2nnc(C)n2-3)c1` the same measures were 1.56 µM, above 30 µM and above 30 µM.
For `Cc1nnc2n1-c1cnc(Nc3ccc(S(C)(=O)=O)cc3)nc1N(C1CCCC1)C2` the same measures were 0.089 µM, 1.92 µM and 7.85 µM.
On to `CCCCc1ccc(Nc2ncc3c(n2)N(C2CCCC2)Cc2nnc(C)n2-3)cc1`, for which the figures for the IC50 (in assay [1]; in the assay with MV4-11 [2]; with HL-60) were 1.43 µM, above 30 µM and above 30 µM, respectively.
Turning to `COc1ccccc1Nc1ncc2c(n1)N(C1CCCC1)Cc1nnc(C)n1-2`, the IC50 worked out at 0.16 µM in [1], 4.17 µM in the assay with MV4-11 [2] and 19.2 µM in the assay with HL-60.
For `Cc1nnc2n1-c1cnc(Nc3ccccc3[N+](=O)[O-])nc1N(C1CCCC1)C2` the same measures were 0.18 µM, 10.7 µM and above 30 µM.
With `COc1ccc(Nc2ncc3c(n2)N(C2CCCC2)Cc2nnc(C)n2-3)cc1OC`, the IC50 in [1] turned out to be 0.22 µM; in the assay with MV4-11 [2], 6.79 µM; in the assay on HL-60 it was 26.7 µM.
As for `Cc1ccc(Nc2ncc3c(n2)N(C2CCCC2)Cc2nnc(C)n2-3)cc1`, the values for the IC50 (in assay [1]; in the assay on MV4-11 [2]; with HL-60) were 0.38 µM, 7.34 µM and 29 µM, respectively.
The matching figures for `Cc1ccccc1Nc1ncc2c(n1)N(C1CCCC1)Cc1nnc(C)n1-2`: 0.41 µM, 8.46 µM and above 30 µM.

The record behind these values is ChEMBL document CHEMBL4340554, “Design, synthesis and biological evaluation of novel 4,5-dihydro-[1,2,4]triazolo[4,3-f]pteridine derivatives as potential BRD4 inhibitors” (Bioorg Med Chem, 2019).
